Measured values published in ChEMBL document CHEMBL3244421, “Antiarrhythmic activity of some N-alkylbispidinebenzamides” (J Med Chem, 1979).

Tests used:
Mus musculus [1] = assay: Antiarrhythmic activity in ip dosed CF1 mouse assessed as protection against chloroform-induced ventricular fibrillation; assay type: functional; conditions: CF1, Heart
In short: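 Adult female CF1 mice; protection against ventricular fibrillation provoked by chloroform exposure, used as the first screen of antiarrhythmic activity.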

[2] = Acute toxicity in ip dosed CF1 mouse; assay type: organism-based; conditions: in vivo
Mus musculus [3] = assay: Ratio of LD50 for CF1 mouse to ED50 for antiarrhythmic activity in CF1 mouse; design: species or system Heart
[4] = Antiarrhythmic activity in New Zealand rabbit left atrium assessed as reduction in maximum following frequency (MFF); assay type: functional, Oryctolagus cuniculus, Cardiac atrium
In short: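 Left atria from male New Zealand white rabbits, mounted in Krebs-Henseleit buffer at 35 °C and aerated with 95% O2-5% CO2. Driven by 10-ms square-wave pulses at five times threshold voltage. Control maximum following frequency (MFF) was determined first, then MFF reduction at 1, 3, 13, 33 and 133 μM. ED25 (concentration reducing MFF to 75% of control) was estimated from dose-response curves.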

[5] = Toxicity in New Zealand rabbit assessed as reduction in force of left atrial contraction; assay type: tissue-based, Oryctolagus cuniculus, Cardiac atrium
[6] = Ratio of ED25 for reduction in force of left atrial contraction in New Zealand rabbit to ED25 for reduction in maximum following frequency in New Zealand rabbit left atrium; design: species or system Oryctolagus cuniculus, Cardiac atrium

SMILES	ED50 (Mus musculus [1]) [µmol/kg]	LD50 [2] [µmol/kg]	Ratio LD50/ED50 (Mus musculus [3])	ED25 [4] [µM]	ED25 [5] [µM]	Ratio [6]
CN1CC2CC(C1)CN(C(=O)c1ccccc1)C2.O=C(O)/C=C/C(=O)O	85	621	7.29	400	> 400	
COc1ccc(C(=O)N2CC3CC(CN(C)C3)C2)cc1.O=C(O)/C=C/C(=O)O	78	463	5.93	500	> 400	
COc1cc(C(=O)N2CC3CC(CN(C)C3)C2)cc(OC)c1OC.O=C(O)/C=C/C(=O)O	137	535	3.91			
CN1CC2CC(C1)CN(C(=O)c1ccc(Cl)cc1)C2.O=C(O)/C=C/C(=O)O	49	535	10.89	110	400	3.64
CN1CC2CC(C1)CN(C(=O)c1ccc(Cl)c(Cl)c1)C2.O=C(O)/C=C/C(=O)O	470	492	1.05			
CCCCN1CC2CC(C1)CN(C(=O)c1ccccc1)C2.Cl	242	500	2.07			
CCCCN1CC2CC(C1)CN(C(=O)c1ccc(OC)cc1)C2.O=C(O)/C=C/C(=O)O	106	488	4.6			
CCCCN1CC2CC(C1)CN(C(=O)c1ccc(Cl)cc1)C2.O=C(O)/C=C/C(=O)O	134	463	3.45			
CCCCN1CC2CC(C1)CN(C(=O)c1ccc(Cl)c(Cl)c1)C2.O=C(O)/C=C/C(=O)O	223	605	2.71			
CC(C)N(CCC(C(N)=O)(c1ccccc1)c1ccccn1)C(C)C (stereo not given) [DISOPYRAMIDE]	90	517	5.77	18	56	3.11
